Test results: ChEMBL document CHEMBL5058577, “EUbOPEN Chemogenomics Library 2 (Multiplex)” (2022)

Tested on: Fibroblast
Assay: Multiplex assay against human fibroblast
Type: toxicity, cell-based
Procedure, shortened: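 At seeding, live cells were stained with Hoechst33342, BioTracker Green Microtubule Cytoskeleton Dye, MitoTracker Red and Annexin V Alexa Fluor 680. After compound addition they were imaged on a CQ1 microscope at 37°C and 5% CO2, and CellPathfinder machine-learning gating sorted them into Hoechst high-intensity objects or normal cells, with normal cells further split into healthy, pyknosed or fragmented nuclei and pyknosed cells into mitotic or apoptotic. Tubulin, mitochondrial-mass and membrane-permeability phenotypes are given as per cents of cells with healthy nuclei.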

[1] = 12 h, 1 µM, compound concentration 1 uM, replicate 1
[2] = 12 h, 1 µM, compound concentration 1 uM, replicate 2
[3] = 12 h, 10 µM, compound concentration 10 uM, replicate 1
[4] = 12 h, 10 µM, compound concentration 10 uM, replicate 2
[5] = 24 h, 1 µM, compound concentration 1 uM, replicate 1
[6] = 24 h, 1 µM, compound concentration 1 uM, replicate 2
[7] = 24 h, 10 µM, compound concentration 10 uM, replicate 1
[8] = 24 h, 10 µM, compound concentration 10 uM, replicate 2
[9] = 48 h, 1 µM, compound concentration 1 uM, replicate 1
[10] = 48 h, 1 µM, compound concentration 1 uM, replicate 2
[11] = 48 h, 10 µM, compound concentration 10 uM, replicate 1
[12] = 48 h, 10 µM, compound concentration 10 uM, replicate 2

CN(C)C/C=C/C(=O)Nc1ccc(C(=O)N2CCCC(Nc3ncc(Cl)c(-c4c[nH]c5ccccc45)n3)C2)cc1 (centres undefined)
Population Apoptotic (%) [1]: 48%
Population Fragmented Nuclei (%) [1]: 15%
Population Healthy Nuclei (%) [1]: 64%
Population Hoechst High Intensity Objects (%) [1]: 2%
Population Membrane Permeable-Phenotype (%) [1]: 2%
Population Mitochondria Different-Phenotype (%) [1]: 11%
Population Mitotic Cells (%) [1]: 51%
Population Normal (%) [1]: 97%
Population Pyknosed Nuclei (%) [1]: 19%
Population Tubulin-Different-Phenotype (%) [1]: 40%
Total Cell Count [1]: 152
Population Apoptotic (%) [2]: 46%
Population Fragmented Nuclei (%) [2]: 21%
Population Healthy Nuclei (%) [2]: 53%
Population Hoechst High Intensity Objects (%) [2]: 6%
Population Membrane Permeable-Phenotype (%) [2]: 3%
Population Mitochondria Different-Phenotype (%) [2]: 13%
Population Mitotic Cells (%) [2]: 53%
Population Normal (%) [2]: 93%
Population Pyknosed Nuclei (%) [2]: 25%
Total Cell Count [2]: 182
Population Apoptotic (%) [3]: 59%
Population Fragmented Nuclei (%) [3]: 18%
Population Healthy Nuclei (%) [3]: 53%
Population Hoechst High Intensity Objects (%) [3]: 4%
Population Membrane Permeable-Phenotype (%) [3]: 1%
Population Mitochondria Different-Phenotype (%) [3]: 37%
Population Mitotic Cells (%) [3]: 40%
Population Normal (%) [3]: 95%
Population Pyknosed Nuclei (%) [3]: 27%
Population Tubulin-Different-Phenotype (%) [3]: 77%
Total Cell Count [3]: 140
Population Apoptotic (%) [4]: 48%
Population Fragmented Nuclei (%) [4]: 23%
Population Healthy Nuclei (%) [4]: 41%
Population Hoechst High Intensity Objects (%) [4]: 8%
Population Membrane Permeable-Phenotype (%) [4]: 12%
Population Mitochondria Different-Phenotype (%) [4]: 19%
Population Mitotic Cells (%) [4]: 51%
Population Normal (%) [4]: 91%
Population Pyknosed Nuclei (%) [4]: 35%
Population Tubulin-Different-Phenotype (%) [4]: 58%
Total Cell Count [4]: 147
Population Apoptotic (%) [5]: 68%
Population Fragmented Nuclei (%) [5]: 25%
Population Healthy Nuclei (%) [5]: 48%
Population Hoechst High Intensity Objects (%) [5]: 7%
Population Membrane Permeable-Phenotype (%) [5]: 2%
Population Mitochondria Different-Phenotype (%) [5]: 7%
Population Mitotic Cells (%) [5]: 31%
Population Normal (%) [5]: 92%
Population Pyknosed Nuclei (%) [5]: 26%
Population Tubulin-Different-Phenotype (%) [5]: 40%
Total Cell Count [5]: 155
Population Apoptotic (%) [6]: 37%
Population Fragmented Nuclei (%) [6]: 26%
Population Healthy Nuclei (%) [6]: 49%
Population Membrane Permeable-Phenotype (%) [6]: 10%
Population Mitochondria Different-Phenotype (%) [6]: 10%
Population Mitotic Cells (%) [6]: 62%
Population Pyknosed Nuclei (%) [6]: 23%
Population Tubulin-Different-Phenotype (%) [6]: 54%
Total Cell Count [6]: 181
Population Apoptotic (%) [7]: 65%
Population Fragmented Nuclei (%) [7]: 13%
Population Healthy Nuclei (%) [7]: 49%
Population Hoechst High Intensity Objects (%) [7]: 2%
Population Membrane Permeable-Phenotype (%) [7]: 0%
Population Mitochondria Different-Phenotype (%) [7]: 52%
Population Mitotic Cells (%) [7]: 34%
Population Normal (%) [7]: 97%
Population Pyknosed Nuclei (%) [7]: 37%
Population Tubulin-Different-Phenotype (%) [7]: 84%
Total Cell Count [7]: 119
Population Apoptotic (%) [8]: 47%
Population Fragmented Nuclei (%) [8]: 30%
Population Healthy Nuclei (%) [8]: 42%
Population Hoechst High Intensity Objects (%) [8]: 6%
Population Membrane Permeable-Phenotype (%) [8]: 5%
Population Mitochondria Different-Phenotype (%) [8]: 35%
Population Mitotic Cells (%) [8]: 52%
Population Normal (%) [8]: 93%
Population Pyknosed Nuclei (%) [8]: 27%
Population Tubulin-Different-Phenotype (%) [8]: 72%
Total Cell Count [8]: 149
Population Apoptotic (%) [9]: 63%
Population Fragmented Nuclei (%) [9]: 33%
Population Healthy Nuclei (%) [9]: 36%
Population Hoechst High Intensity Objects (%) [9]: 10%
Population Membrane Permeable-Phenotype (%) [9]: 2%
Population Mitochondria Different-Phenotype (%) [9]: 20%
Population Mitotic Cells (%) [9]: 36%
Population Normal (%) [9]: 90%
Population Pyknosed Nuclei (%) [9]: 30%
Population Tubulin-Different-Phenotype (%) [9]: 48%
Total Cell Count [9]: 150
Population Apoptotic (%) [10]: 60%
Population Fragmented Nuclei (%) [10]: 35%
Population Healthy Nuclei (%) [10]: 40%
Population Hoechst High Intensity Objects (%) [10]: 8%
Population Membrane Permeable-Phenotype (%) [10]: 8%
Population Mitochondria Different-Phenotype (%) [10]: 25%
Population Mitotic Cells (%) [10]: 40%
Population Normal (%) [10]: 91%
Population Pyknosed Nuclei (%) [10]: 24%
Population Tubulin-Different-Phenotype (%) [10]: 68%
Total Cell Count [10]: 158
Population Apoptotic (%) [11]: 77%
Population Fragmented Nuclei (%) [11]: 28%
Population Healthy Nuclei (%) [11]: 20%
Population Hoechst High Intensity Objects (%) [11]: 14%
Population Membrane Permeable-Phenotype (%) [11]: 0%
Population Mitochondria Different-Phenotype (%) [11]: 55%
Population Mitotic Cells (%) [11]: 22%
Population Normal (%) [11]: 85%
Population Pyknosed Nuclei (%) [11]: 51%
Population Tubulin-Different-Phenotype (%) [11]: 66%
Total Cell Count [11]: 103
Population Apoptotic (%) [12]: 68%
Population Fragmented Nuclei (%) [12]: 27%
Population Healthy Nuclei (%) [12]: 41%
Population Hoechst High Intensity Objects (%) [12]: 13%
Population Membrane Permeable-Phenotype (%) [12]: 17%
Population Mitochondria Different-Phenotype (%) [12]: 29%
Population Mitotic Cells (%) [12]: 31%
Population Normal (%) [12]: 86%
Population Pyknosed Nuclei (%) [12]: 30%
Population Tubulin-Different-Phenotype (%) [12]: 80%
Total Cell Count [12]: 130
